Experimental data reported in the RNAGym collection of RNA variant scans (doi:10.1126/science.aae0568).
This sample holds only a part of the variants without activity.

B1: tRNA (parent)
chain: GUUCCGUUGGCGUAAUGGUAACGCGUCUCCCUCCUAAGGAGAAGACUGCGGGUUCGAGUCCCGUACGGAACG

Variants of: B1
Experiment: yeast fitness relative to wild type (ratio to wild type); higher = fitter; tRNA-Arg(CCU), competitive growth, 37 C, YPD
Summary of the method: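 Variants of the tRNA-Arg(CCU) gene were chemically synthesised with a 3% per-site mutation rate across 69 sites and placed at the native genomic locus in Saccharomyces cerevisiae. Six parallel replicates of the pooled strains were competed in YPD at 37°C for 24 hours, and gene amplicons from the start and end populations were read by 100-nucleotide paired-end sequencing. Darwinian fitness relative to wild type was derived from changes in genotype frequencies. Genotypes required ≥ 100 starting reads, and estimates < 0.5 were set to 0.5.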

Variant | yeast fitness
GUUGGGUUGGCGUAAUGGUAACGCGGCUCCCUCCUAAGGAGAAGCCUGCGGGUUCGAGUCCCGUACAGAACG [C4G C5G U26G A45C G67A] | 0.664
GUUGCGUUGGCGUAAUGGUAACGCGUCUCCCUCCUAAGGAGUAGACUGCGGGUUCGAGUCCCGUACGCAACG [C4G A42U G68C] | ≤ 0.5
GUUGCGUUGGCGUAAUGGUAACGCGUCUCCCUCCUAAGGAGUAGACUACGGGUUCGAGUCCCGUACGGAACG [C4G A42U G48A] | 0.575
GUUGGGUUGGCGUAAUGGUAACGCGUCUCCCUCCUAAGGAGAAGACUGCGGGUUCAAGUCCCGUACGGCACG [C4G C5G G56A A69C] | ≤ 0.5
GUUGUGUUGGCCUAAUGGUAACGCGUCUCCCUCCUAAGGAGAAGACUGCGGGUUCGAGUCCCGUACGGAACG [C4G C5U G12C] | ≤ 0.5
GUUGUGUUGGCGUAAUGGUAACGCGUCUCCGUCCUAAGGAGAUGACUGCGGGUUCGAGUCCCGUACGGAACG [C4G C5U C31G A43U] | ≤ 0.5
GUUGCGUUGGCGUAAUGGUAACGCGUCUCCCUCCUAAGGAGAAGACUGCGGGUUCGUGGCCCGUACGGAACG [C4G A57U U59G] | ≤ 0.5
GUUGCGUUGGCGUAAUGGUAACGCGUCUCCCUCCUAAGGAGAAGUCUGUGGGUUCGAGUCCCGUACGGAACG [C4G A45U C49U] | 0.502
GUUGGGUUGGCGUAAUGGUAACGCGUCUUCCUCCUAAGGAGAAGACUGCCGGUUCGAGACCCGUACGGAACG [C4G C5G C29U G50C U59A] | ≤ 0.5
GUUGAGUUGGUGUAAUGCUAACGCGUCUCCCUCCUAAGGAGAAGAGUGCGGGUUCGAGUCCCGUACGGAACG [C4G C5A C11U G18C C46G] | ≤ 0.5
GUUGCGUUGGCGUAAUGGUAACGCGUCUCCCUCCUAAGGAGAUGACUGCGCGUUCGAGUCCCGUACGGAACG [C4G A43U G51C] | ≤ 0.5
GUUGUGUAGGCAUAAUGGUAACGCGUCUCCCUCCUAAGGAGAAGACUACGGGUUCGAGUCCCGUACGGCACG [C4G C5U U8A G12A G48A A69C] | ≤ 0.5
GUUGAGUUGGCGUAAUGGUAACGCGUUUCCCUCCUAAGGAGAAGACUGCGGGUUCGAGUCCCGUACGAAACG [C4G C5A C27U G68A] | ≤ 0.5
GUUGGGUUGGCGUUAUGGUCACGCGUCUCCCUCGUACGGAGAAGACUGUGGGUUCGAGUCCCGUACGGAACG [C4G C5G A14U A20C C34G A37C C49U] | 0.559
GUUGUGUUGGCGUAAUGGUAACGCGUCUCCCUCCUAAGGAGAAGACUGAGGGUUCAAGUCCCCUACGAAACG [C4G C5U C49A G56A G63C G68A] | ≤ 0.5
GUUGCGUUGGCGUAAUGGUAACGCGUCUCCCUCCUAAGGAGAAGACUGCGGGUUCGAGUCCCGUACGGUACG [C4G A69U] | 0.775
GUUGUGUUGGCGUAAUGGUAACGCGUCUCCCUCCUAAGGAGAACACUGCGGGUUCGAGUCCCAUACUGAACG [C4G C5U G44C G63A G67U] | ≤ 0.5
GUUGGGUUGGCGCAAUGGUAACGCGUCGCCCUCCUAAGGAGAAGACUGCGGGUUCGAGUCCCGUACGGAACG [C4G C5G U13C U28G] | ≤ 0.5
GUUGCGUUGGCGUAAUGGUAACGCGUCUCCCUCCUAAGGAGAAGACUGCGGGUUCGAGUCCCGUACGGUCCG [C4G A69U A70C] | 0.771

Variant | yeast fitness
GUUGGGUUGGCGUAAUGGUGUCGCGUCUCCCUCGUAAGGAGAAGAAUGCGGGUUCGAGUCACGUACGGAACG [C4G C5G A20G A21U C34G C46A C61A] | ≤ 0.5
GUUGUGUUGGCGAAAUGGUAACGCGUCUCCCUCCUAAGGAGUAGACUGCGGGUUCGAGUCUCGUACGGAACG [C4G C5U U13A A42U C61U] | ≤ 0.5
GUUGCGUUGGCGUAAUGGUAACGCGUCUCCCUCCUAAGGAGAAGUCUGCGGGUUCGAGUCCCGUACGGACCG [C4G A45U A70C] | 0.808
GUUGGGUUGGCGUAAUGGUAACGCGUCUCUUUCCUAGGGAGAAGACUGCCGGUUCGUGUCCCGUACGGAACG [C4G C5G C30U C31U A37G G50C A57U] | ≤ 0.5
GUUGCGUUGGCGUAAUGGUAACGCGUCUCCCUCCUAAGGAGAAGUCUGCGGGUUCGAGUCCUGUACGAAACG [C4G A45U C62U G68A] | ≤ 0.5
GUUGAGUCGGCGUAAUGGUACCGCGUCUCCAUCCUAAGGAGGAGACUGCGGGUUCGAGUCCCGUACGGAACG [C4G C5A U8C A21C C31A A42G] | ≤ 0.5
GUUGAGUUGGCGUAAUGGAAACGGGUCUGCCUCCUAAGGAGAAGACUGCGGGUUCGAGUCCCGUACGGAACG [C4G C5A U19A C24G C29G] | ≤ 0.5
GUUGGGUUGGCGUUAUGGUAACGCGUCUCCCUCCUAAGGAGAAGAGUGCGGGUUCGAGUCCCGUACGGUACG [C4G C5G A14U C46G A69U] | ≤ 0.5
GUUGCGUUGGCGUAAUGGUAACGCGUCUCCCUCCUAAGGUGAAGACUGCGGGUUCGAGUCCCGUAUGGAACG [C4G A40U C66U] | 0.571
GUUGCGUUGGCGUAAUGGUAACGCGUCUCCCUCCUAAGGAGAAGCCUGCGGGUUCGAGUCCCGUACGGUACG [C4G A45C A69U] | 0.789
GUUGUGUUGGCGUAAUGGUAACGCGUCUCCCUCCUAAGGAGAAGACUGCGGGUUCGAGUCCCGUGCGGACCG [C4G C5U A65G A70C] | ≤ 0.5
GUUGCGUUGGCGUAAUGGUAACGCGUCUCCCUCCUAAGGAGAAGUCUGUGGGUUCGAGUCCCGUUCGGAACG [C4G A45U C49U A65U] | ≤ 0.5
GUUGGGUUGGCGUUAUGGUAACGCGUCUCCCUCCUAAGGAGAAGACUGGGGGUUCGUGUCCCAUACAGAACG [C4G C5G A14U C49G A57U G63A G67A] | 0.631
GUUGGGUUGGCGUAAUGGUAACGCGUCUCCCUCCUAAGGAGAGGACUGCGGGUUCGAGUCCCGUACGGAACG [C4G C5G A43G] | 0.556
GUUGGGUCGGCGUAAUGGUAACCCGUCUUCCUCCUAAGGAGAAGUCUGCGGGUUCGAGUCCCGUACGAAACG [C4G C5G U8C G23C C29U A45U G68A] | 0.59
GUUGUGUUGGCGUAAUGGUAACGCGUCUCCCUCCUAAGGAGGAGACUGCGGGUUCGAGUCCCGUACAGAACG [C4G C5U A42G G67A] | ≤ 0.5
GUUGAGUUGGCGUAAUGGUAACGUGUCUCCCUCCUAAGGAGAAGACUGCGGGUUCGAGUCCCGUACGGAACG [C4G C5A C24U] | ≤ 0.5
GUUGUGUUGGAGUAAUGGUAACGCGUCUCCCUCCUAAGGAGAAGAAAGCGGGAUCGAGUCCCGUACGGAACG [C4G C5U C11A C46A U47A U53A] | 0.566
